This is an account of results in ChEMBL document CHEMBL1134232, “Phenylcyclohexene and phenylcyclohexadiene substituted compounds having retinoid antagonist activity” (Bioorg Med Chem Lett, 2001).

Test [1] has as its target T1, Retinoic acid receptor beta (Homo sapiens, UniProt P10826).
T1 sequence (P10826 whole entry): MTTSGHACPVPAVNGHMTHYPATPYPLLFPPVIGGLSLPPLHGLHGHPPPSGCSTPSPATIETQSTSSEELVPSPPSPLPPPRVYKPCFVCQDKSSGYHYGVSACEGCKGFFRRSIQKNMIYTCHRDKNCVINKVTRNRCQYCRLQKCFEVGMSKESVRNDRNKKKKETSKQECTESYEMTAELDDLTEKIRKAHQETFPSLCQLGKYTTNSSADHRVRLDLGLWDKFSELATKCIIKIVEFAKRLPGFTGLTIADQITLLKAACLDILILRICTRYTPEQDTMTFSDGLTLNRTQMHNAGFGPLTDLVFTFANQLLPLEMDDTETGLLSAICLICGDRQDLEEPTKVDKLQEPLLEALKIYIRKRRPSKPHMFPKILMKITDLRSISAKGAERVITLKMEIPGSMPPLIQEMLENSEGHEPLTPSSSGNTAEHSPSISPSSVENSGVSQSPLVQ
In words: Antagonist activity of TTNPB (10 nM) function at retinoic acid receptor beta. The test is classed as functional. In short, it runs like this:
(§1)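 Transactivation assay run separately at RARα, RARβ and RARγ. Test compound is applied at varying concentrations against 10 nM TTNPB, held constant. Inhibition of TTNPB-driven transcriptional activation is measured, and IC50 is calculated as the half-maximal inhibition concentration.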

For test [2], the target named is T2, Retinoic acid receptor alpha (Homo sapiens, UniProt P10276).
T2 sequence (P10276 whole entry): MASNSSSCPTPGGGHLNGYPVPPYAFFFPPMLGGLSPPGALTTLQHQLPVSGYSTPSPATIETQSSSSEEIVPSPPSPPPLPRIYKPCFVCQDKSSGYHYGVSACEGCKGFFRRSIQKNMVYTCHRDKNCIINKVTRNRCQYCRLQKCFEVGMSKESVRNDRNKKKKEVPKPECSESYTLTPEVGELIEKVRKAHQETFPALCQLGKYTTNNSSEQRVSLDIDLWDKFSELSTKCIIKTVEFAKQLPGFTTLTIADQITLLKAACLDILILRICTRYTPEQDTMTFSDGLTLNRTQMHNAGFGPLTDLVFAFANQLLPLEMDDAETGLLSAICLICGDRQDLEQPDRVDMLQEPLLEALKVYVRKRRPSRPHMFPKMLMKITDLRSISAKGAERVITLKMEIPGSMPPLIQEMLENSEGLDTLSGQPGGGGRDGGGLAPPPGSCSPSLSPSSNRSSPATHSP
In words: Antagonist activity of TTNPB (10 nM) function at retinoic acid receptor alpha. The format is functional. The gist of the method: as §1

Test [3] addresses T3, Retinoic acid receptor gamma (Homo sapiens) (UniProt P13631).
T3 sequence (whole entry): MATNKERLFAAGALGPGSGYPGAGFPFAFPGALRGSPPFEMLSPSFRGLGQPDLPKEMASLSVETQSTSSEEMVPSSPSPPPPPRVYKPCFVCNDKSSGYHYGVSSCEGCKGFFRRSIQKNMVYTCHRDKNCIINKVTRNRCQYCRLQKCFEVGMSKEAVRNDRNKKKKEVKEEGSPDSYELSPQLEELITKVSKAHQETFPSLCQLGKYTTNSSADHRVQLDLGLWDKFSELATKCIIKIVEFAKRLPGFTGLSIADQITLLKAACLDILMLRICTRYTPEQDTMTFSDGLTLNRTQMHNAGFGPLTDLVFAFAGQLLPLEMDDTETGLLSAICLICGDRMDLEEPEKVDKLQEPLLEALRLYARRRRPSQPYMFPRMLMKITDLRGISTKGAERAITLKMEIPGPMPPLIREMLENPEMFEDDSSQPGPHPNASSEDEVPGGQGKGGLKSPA
In words: Efficacy of TTNPB (10 nM) function at retinoic acid receptor gamma (10 uM). The gist of the method:
(§2)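 In the RAR transactivation assay with 10 nM TTNPB, efficacy is the percent of TTNPB transcriptional activity antagonized at the highest dose tested (10⁴ nM). Each receptor subtype is tested separately.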

For test [4], the target named is T4, Retinoic acid receptor gamma (Homo sapiens, UniProt P13631).
T4 sequence (P13631 whole entry): T3 sequence (whole entry)
The experiment in a line: Antagonist activity of TTNPB (10 nM) function at retinoic acid receptor gamma. The format is functional. The gist of the method:
as §1

The target in test [5] is T5, Retinoic acid receptor alpha (Homo sapiens) (UniProt P10276).
T5 sequence (whole entry): T2 sequence (P10276 whole entry)
In words: Efficacy of TTNPB (10 nM) function at retinoic acid receptor alpha, antagonized at highest dose tested (10⁴ nM). In short, it runs like this: as §2

Test [6] concerns the target T6, Retinoic acid receptor beta (Homo sapiens) (UniProt P10826).
T6 sequence (whole entry): T1 sequence (P10826 whole entry)
The experiment in a line: Efficacy of TTNPB (10 nM) function at retinoic acid receptor beta (10 uM). The gist of the method: as §2

The target in test [7] is T4, Retinoic acid receptor gamma. The experiment in a line: Binding affinity towards retinoic acid receptor gamma was determined using [3H]ATRA (5 nM) as radioligand.
In test [8] the target is T1, Retinoic acid receptor beta. The experiment in a line: Binding affinity towards retinoic acid receptor beta was determined using [3H]ATRA (5 nM) as radioligand.
Test [9] has as its target T2, Retinoic acid receptor alpha. In words: Binding affinity towards retinoic acid receptor alpha was determined using [3H]ATRA (5 nM) as radioligand.
For test [10] the target is unchanged. In words: Ability to inhibit TTNPB-induced transactivation at retinoic acid receptor alpha.
The target in test [11] is T1, Retinoic acid receptor beta. The experiment in a line: Ability to inhibit TTNPB-induced transactivation at retinoic acid receptor beta.
In test [12] the target is T4, Retinoic acid receptor gamma. The experiment in a line: Ability to inhibit TTNPB-induced transactivation at retinoic acid receptor gamma.

Bounds are passed on as bounds.

For `Cc1ccc(C2=C(/C=C/C#Cc3ccc(C(=O)O)cc3)C(C)(C)CCC2)cc1`, the figures for the concentration for half-maximal inhibition (IC50) in test [1], in test [2] and in test [4] were 22 nM, 210 nM and 5 nM, respectively. For the same compound, the Efficacy in [3] was 96%; in test [5], 93%; in test [6], 92%.

On to `CCc1ccc(C2=C(/C=C/C#Cc3ccc(C(=O)O)cc3)C(C)(C)CCC2)cc1`, for which the half-inhibitory concentration (IC50) (usually the concentration that gives 50% inhibition) in [1] stood at 40 nM; in test [2], 220 nM; in test [4] it was 3 nM. The Efficacy is 95% in test [3], 97% in test [5] and 96% in test [6].

In the case of `CC1(C)CCCC(c2ccc(C(C)(C)C)cc2)=C1/C=C/C#Cc1ccc(C(=O)O)cc1`, the results for the dissociation constant Kd in test [7], in test [8] and in test [9] were 331 nM, 25 nM and 875 nM, respectively. The Efficacy was 95% in test [3], 94% in test [5] and 96% in test [6].

`CC1=C(/C=C/C#Cc2ccc(C(=O)O)cc2)C(C)(C)CCC1`: the EC50 (usually the concentration at which the effect is half-maximal) was found to be 435 nM in test [10] and 7 nM in test [11]. Also, the dissociation constant Kd (as a rule, a measure of binding affinity in units of concentration) worked out at 190 nM in [7], 20 nM in test [8] and 135 nM in [9].

On to `CC1(C)CCC(C)(C)c2cc(C/C=C/c3ccc(C(=O)O)cc3)ccc21`, for which the EC50 was 4 nM in test [12], 30 nM in test [10] and 8 nM in [11]. In addition, the results for the Kd in [7], in test [8] and in [9] were 26 nM, 5 nM and 36 nM, respectively.

`Cc1ccc(C2=CCC(C)(C)c3ccc(C#Cc4ccc(C(=O)O)cc4)cc32)cc1`: the IC50 in test [1] was determined as 20 nM; in test [2], 31 nM; in [4] it was 3 nM. Besides, the Efficacy in test [3] stood at 98%; in [5], 91%; in test [6], 97%. The Kd in test [9] was found to be 17 nM.

As to `CC1(C)C=C(/C=C/C#Cc2ccc(C(=O)O)cc2)C(c2ccc(C(C)(C)C)cc2)=CC1`, the Kd in [7] was above 1000 nM; in test [8], 87 nM; in test [9], above 1000 nM.

Take `Cc1ccc(C2=CCC(C)(C)C=C2/C=C/C#Cc2ccc(C(=O)O)cc2)cc1`: the results for the Kd in test [7], in test [8] and in [9] were 31 nM, 53 nM and 252 nM, respectively. The Efficacy in test [3] amounted to 97%; in [5], 96%; in [6], 94%.
